Measurements as given in ChEMBL document CHEMBL3856188, “Usnic Acid Derivatives with Cytotoxic and Antifungal Activities from the Lichen Usnea longissima” (J Nat Prod, 2016).
Converted amounts (≈) assume the structure as drawn.

Assays:
[1] = Cytotoxicity against human HepG2 cells assessed as cell growth inhibition after 48 hrs by MTT assay; type: functional, cell-based; conditions: HepG2, 48 h
How it was run: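 HepG2 cells seeded at 3 × 10^3 cells/well in DMEM with 10% FBS and grown 24 h, then exposed to compound for 48 h. MTT (5 mg/mL in PBS) added for 3 h, supernatant removed, formazan dissolved in DMSO with 10 min shaking, and OD read at 490 nm. Methotrexate served as positive control. Values given as IC50.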

[2] = test system: Trichophyton rubrum; assay: Antimicrobial activity against Trichophyton rubrum after 4 days by microdilution method; type: functional; conditions: 96 h

| SMILES | IC50 [1] | MIC50 [2] |
| --- | --- | --- |
| CCO[C@@]12CC(O)=C(C(C)=O)C(=O)[C@]1(C)c1c(O)c(C(C)=O)c(O)c(C)c1O2 | 53.3 µM | 41 µM (≈ 16 µg/mL) |
| CN(Cc1cnc2nc(N)nc(N)c2n1)c1ccc(C(=O)N[C@@H](CCC(=O)O)C(=O)O)cc1 [METHOTREXATE] | 15.8 µM |  |
| CCOC(=O)CCCN/C(C)=C1\C(=O)C=C2Oc3c(C(C)=O)c(O)c(C)c(O)c3[C@@]2(C)C1=O |  | > 200 µM |
| CCO[C@@]12CC(=O)/C(=C(/C)N)C(=O)[C@]1(C)c1c(O)c(C(C)=O)c(O)c(C)c1O2 |  | > 200 µM |
| CCO[C@@]12CC(O)=C(C(C)=O)C(=O)[C@]1(C)c1c(O)c(C)c(O)c(C(C)=O)c1O2 |  | 41 µM (≈ 16 µg/mL) |
| CC(=O)C1=C(O)C=C2Oc3c(C(C)=O)c(O)c(C)c(O)c3[C@@]2(C)C1=O [(+)-USNIC ACID] |  | > 200 µM |
| COC(=O)CCCN/C(C)=C1\C(=O)C=C2Oc3c(C(C)=O)c(O)c(C)c(O)c3[C@@]2(C)C1=O |  | > 200 µM |
| CCO[C@@]12CC(=O)/C(=C(/C)N)C(=O)[C@]1(C)c1c(O)c(C)c(O)c(C(C)=O)c1O2 | 50.2 µM | > 200 µM |
| CCOC(=O)CCCN/C(C)=C1\C(=O)C[C@@]2(OCC)Oc3c(C(C)=O)c(O)c(C)c(O)c3[C@@]2(C)C1=O |  | > 200 µM |
